Measurements taken from ChEMBL document CHEMBL1909609, “Synthesis of purine modified 2'-C-methyl nucleosides as potential anti-HCV agents” (Bioorg Med Chem Lett, 2011).
pEC50: −log10 of the molar value. Active and inactive are the calls of the source. The calls are words filed in the database; no cut-off is given here.

How the values were obtained:
Huh-7 = experiment: Cytotoxicity against human HuH7 cells assessed as rRNA level at 10 uM; format: cell-based; details: huh-7, 10 µM
In short: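 Huh7 cells carrying a subgenomic HCV replicon were given compound at 10 μM. Cytotoxicity was measured alongside anti-HCV activity by extracting and amplifying ribosomal RNA together with HCV RNA.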

[1] = test system: Human immunodeficiency virus 1; experiment: Antiviral activity against HIV1 LAI infected in human peripheral blood mononuclear cells assessed as inhibition of viral replication after 5 days by quantitative RT-PCR analysis; format: functional, organism-based; details: Human immunodeficiency virus 1, LAI, 120 h
In short: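 Primary human PBM cells were infected with HIV-1 LAI, and AZT was run as the positive standard.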

[2] = (§1) Cytotoxicity against human CEM after 5 days; format: cell-based, CCRF-CEM; details: CEM cells (CCRF-CEM)
Hepatitis C virus [3] = experiment: Antiviral activity against HCV infected in human HuH7 cells assessed as inhibition of viral replication at 10 uM by RT-PCR analysis; format: functional, Hepacivirus hominis; details: Huh-7
In short: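 Huh7 cells carrying a subgenomic HCV replicon, with compounds tested at 10 μM. HCV RNA and ribosomal RNA were extracted and amplified together, so cytotoxicity was read at the same time as replicon inhibition.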

[4] = Cytotoxicity against human PBMC after 5 days; format: cell-based
[5] = Cytotoxicity against african green monkey Vero after 5 days; format: cell-based; details: chlorocebus sabaeus, Vero cells
[6] = target: T1, Adenosine deaminase (Homo sapiens) (UniProt P00813); experiment: Activity at adenosine deaminase assessed as nitrogen to oxygen transformation
T1 sequence (whole entry): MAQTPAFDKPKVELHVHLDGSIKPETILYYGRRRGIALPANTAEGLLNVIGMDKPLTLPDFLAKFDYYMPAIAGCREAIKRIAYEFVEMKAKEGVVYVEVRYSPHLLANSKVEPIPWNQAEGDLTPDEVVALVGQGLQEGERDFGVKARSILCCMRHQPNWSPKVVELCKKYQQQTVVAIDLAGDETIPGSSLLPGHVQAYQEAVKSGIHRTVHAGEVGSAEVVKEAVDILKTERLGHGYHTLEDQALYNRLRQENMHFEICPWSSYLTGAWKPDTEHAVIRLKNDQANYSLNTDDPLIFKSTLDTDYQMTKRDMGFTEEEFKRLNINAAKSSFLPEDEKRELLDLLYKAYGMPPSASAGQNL

Hepatitis C virus [7] = experiment: Antiviral activity against HCV infected in human HuH7 cells assessed as inhibition of viral replication by RT-PCR analysis; format: functional, organism-based, Hepacivirus hominis; details: Huh-7
In short: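 Subgenomic HCV replicon system in Huh7 cells. HCV RNA and ribosomal RNA were both extracted and amplified, with the rRNA signal giving cytotoxicity at the same time as antiviral activity.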

[8] = Chemical stability of the compound in phosphate buffer at pH 7.4 assessed as formation of complex mixture product after 3 days; format: physicochemical; details: pH 7.4, 72 h
[9] = target: T1, Adenosine deaminase (Homo sapiens); experiment: Activity at adenosine deaminase
In short: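 ADA inhibition assay: 140 μM adenosine (final) with 0.01 units adenosine deaminase in 50 mM potassium phosphate, pH 7.4; compounds at 10 μM. Absorbance at 265 nm followed over four minutes. Inhibition judged from the change in slope relative to no-compound control, with a slope nearing zero indicating inhibition.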

CCRF-CEM = experiment: as §1; format: cell-based; details: ccrf-cem, 120 h

Row | SMILES | Activity (Huh-7) [%] | pEC50 [1] | EC90 [1] [µM] | CC50 at 120 h [2] [µM] | inhibition at 10 µM (Hepatitis C virus [3]) [%] | CC50 at 120 h [4] [µM] | CC50 at 120 h [5] [µM] | Activity [6] | pEC50 (Hepatitis C virus [7]) | Stability [8] | Activity [9] | CC50 (CCRF-CEM) [µM]
1 | CCOP(=O)(OCC)c1nc(N)nc2c1ncn2[C@@H]1O[C@H](CO)[C@@H](O)[C@@]1(C)O | 15 | < 4.00 | > 100 | > 100 | 19 | > 100 | > 100 | inactive |  |  |  | 
2 | COc1nc(Cl)nc2c1ncn2[C@@H]1O[C@H](CO)[C@@H](O)[C@@]1(C)O | 9.8 | < 4.00 | > 100 | > 100 | 14 | > 100 | > 100 |  |  |  |  | 
3 | C[C@@]1(O)[C@H](O)[C@@H](CO)O[C@H]1n1cnc(C(=O)NN)c1/C(N)=N/N | 9 | < 4.00 | > 100 | > 100 | 0 | > 100 | > 100 |  |  |  |  | 
4 | C[C@@]1(O)[C@H](O)[C@@H](CO)O[C@H]1n1cnc2c(N)nc(-n3cc([Si](C)(C)C)nn3)nc21 | 0 | < 4.00 | > 100 | > 100 | 0 | > 100 | > 100 |  |  |  |  | 
5 | C[C@@]1(O)[C@H](O)[C@@H](CO)O[C@H]1n1cnc2c(N)nc(N=[N+]=[N-])nc21 | 0 | < 4.00 | > 100 | > 100 | 5.2 | > 100 | > 100 |  |  |  |  | 
6 | CCOC(=O)[C@H](C)NP(=O)(OC[C@H]1O[C@@H](n2cnc3c(N)nc(NN)nc32)[C@](C)(O)[C@@H]1O)Oc1ccccc1 (some centres undefined) |  |  |  |  |  |  |  |  | 6.05 |  |  | 
7 | C[C@@]1(O)[C@H](O)[C@@H](CO)O[C@H]1n1cnc2c(N)nc(Cl)nc21 | 5.8 | < 4.00 | > 100 | > 100 | 0 | > 100 | > 100 |  |  |  |  | 
8 | Cc1nc2c3ncn([C@@H]4O[C@H](CO)[C@@H](O)[C@@]4(C)O)c3nc(N)n2n1 | 0 | < 4.00 | > 100 | > 100 | 0 | > 100 | > 100 |  |  |  |  | 
9 | C[C@@]1(O)[C@H](O)[C@@H](CO)O[C@H]1n1cnc2c(=O)[nH]nc(N)c21 | 0 | < 4.00 | > 100 | > 100 | 0 | > 100 | > 100 |  |  |  |  | 
10 | C[C@@]1(O)[C@H](O)[C@@H](CO)O[C@H]1n1cnc2c(N)nc(NN)nc21 | 7 | < 4.00 | > 100 | > 100 | 85 | > 100 | > 100 |  | 5.22 | Unstable |  | 
11 | CCOC(=O)[C@H](C)NP(=O)(OC[C@H]1O[C@@H](n2cnc3c(C)nc(N)nc32)[C@](C)(O)[C@@H]1O)Oc1ccccc1 (some centres undefined) | 0 | 4.17 | > 100 | > 100 | 0 | > 100 | > 100 |  |  |  |  | 
12 | C[C@@]1(O)[C@H](O)[C@@H](CO)O[C@H]1n1cnc2c1nc(N)n1nc(-c3ccco3)nc21 | 0 | < 4.00 | > 100 | > 100 | 0 | > 100 | > 100 |  |  |  |  | 
13 | C[C@@]1(O)[C@H](O)[C@@H](CO)O[C@H]1n1cnc2c(=N)n(N)[nH]c(=O)c21 | 0 | < 4.00 | > 100 | > 100 | 0 | > 100 | > 100 |  |  |  |  | 
14 | C[C@@]1(O)[C@H](O)[C@@H](CO)O[C@H]1n1cnc2c(N)n[nH]c(=O)c21 | 0 | < 4.00 | > 100 | > 100 | 0 | > 100 | > 100 | inactive |  |  |  | 
15 | C[C@@]1(O)[C@H](O)[C@@H](CO)O[C@H]1n1cnc2c(N)nc(-n3ccnn3)nc21 | 0 | < 4.00 | > 100 | > 100 | 0 | > 100 | > 100 | inactive |  |  | Active | 
16 | CCOP(=O)(O)c1nc(N)nc2c1ncn2[C@@H]1O[C@H](CO)[C@@H](O)[C@@]1(C)O | 15 | < 4.00 | > 100 | > 100 | 19 | > 100 | > 100 | inactive |  |  |  | 
17 | C[C@@]1(OC(=O)c2ccccc2)[C@H](OC(=O)c2ccccc2)[C@@H](COC(=O)c2ccccc2)O[C@H]1n1cnc2c(Cl)nc(NO)nc21 | 100 | 4.77 | 65 |  | 100 | 43 | > 100 |  |  |  |  | 7.3
18 | Cc1nc(N)nc2c1ncn2[C@@H]1O[C@H](CO)[C@@H](O)[C@@]1(C)O | 0 | 4.15 | > 100 | 13 | 0 | > 100 | > 100 |  |  |  |  | 
19 | C[C@@]1(OC(=O)c2ccccc2)[C@H](OC(=O)c2ccccc2)[C@@H](COC(=O)c2ccccc2)O[C@H]1n1cnc2c(N)nc(NO)nc21 | 76 | 5.06 | 42 | 27 | 66 | > 100 | 42 |  |  |  |  | 
